In the RNAGym collection of RNA variant scans (doi:10.1126/science.aae0568):
Variants at the floor of the assay were thinned out.

B1: tRNA (parent)
chain: GUUCCGUUGGCGUAAUGGUAACGCGUCUCCCUCCUAAGGAGAAGACUGCGGGUUCGAGUCCCGUACGGAACG

Variants of: B1
Test: yeast fitness relative to wild type (ratio to wild type); higher = fitter; tRNA-Arg(CCU), competitive growth, 37 C, YPD
How it was run: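 For this measurement, the tRNA-Arg(CCU) gene was varied by chemical synthesis at a 3% per-site mutation rate across 69 sites, and each variant was placed at the native genomic locus in Saccharomyces cerevisiae. The pooled strains went through a 24-hour competition in YPD at 37°C in six parallel replicates, with amplicons from start and end populations read by 100-nucleotide paired-end sequencing. Darwinian fitness relative to wild type followed from the change in each genotype's frequency. Genotypes needed ≥ 100 starting reads, and estimates < 0.5 were set to 0.5.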

Row | Variant | yeast fitness
1 | GUUCCGUUGGCCUAAUGGUAACGCGUCUCCCUUCUAAGGAGAAGACCACGGGUUCGAAUCCCGUACGGAACG | ≤ 0.5
2 | GUUCCGUUGGCCUAAUAGUAACGCGUCUCCCUCCUAAGGAGAAGAGUGCGGGUUCGAGUCCCGUAAGGAACG | ≤ 0.5
3 | GUUCCGUUGGCCUAAUGCUAACGCGUCUCCCUCCUAAGGAGAAGACUGCGGGUUCGAGUCCCGUACGGAACG | 0.55
4 | GUUCCGUUGGCCUAAUGGUAACGCGUCUCCCUCCUAAGAAGAAGACUGCGGGUUCGUGUCCCGUACGGAACG | ≤ 0.5
5 | GUUCCGUUGGCCUAAUGGUAACGCGUCUCCCUCCUAAGGAGAAGACUACGGGUUCGAGUCCCGUAUGGAACG | 0.784
6 | GUUCCGUUGGCCUAAUGGUAACGCGUCUCCCUCCUAAGGAGAAGACUGCGGGUUCGAGUCUCGUAUGGACCG | ≤ 0.5
7 | GUUCCGUUGGCCUAAUGGUAACGCGUCUCCCUCCUAAGGAGAAGACUGAGGGUUCGAGUCCCGUACGGAACG | 0.562
8 | GUUCCGUUGGCCUAAUGGUAACGCGUCUCCCUCCUAAGGAGAAGACUGUGGGUUCGAGUCCCGUACGGAACG | 0.893
9 | GUUCCGUUGGCCUAAUGGUAACGCGUCUCGCUCCUAGGGAGAAGACGGCGGGUUCGAGUCCCGUACGGAACG | ≤ 0.5
10 | GUUCCGUUGGCCUAAUGGUAACGCGUCUCCGUGCUAAGGAGAAGACUACGGGUUCGAGUCCCGUACGGAACG | 0.642
11 | GUUCCGUUGGCCUAAUGGUAACGCGUCUCCCUCCUAAGGAGAAGACUCCGGGUUCGAGUCCCGUACGGAUCG | 0.539
12 | GUUCCGUUGGCCUAAUGGUAACGCGUCUCCUUCCUAAGGAGAAGACUGCGGGUUCGAGUCCCGUACGCAACG | 0.505
13 | GUUCCGUUGGCCUAAUGGUAACGCGUCUCCGUCCUAAGGAGAAGACUGCGGGUUCGAGUCCCGUCCGGAACG | ≤ 0.5
14 | GUUCCGUUGGCCUAAUGGUAACGCGUCUCCCUCCUAAGGACAAGACUGCGGGUUCGAGUGCCGUACGGAACG | ≤ 0.5
15 | GUUCCGUUGGCCUAAUGGUAACGCGUCUCCCUCCUAAGGAGAAGACUGUGGGCUCGAGUGCCGUACGGAACG | ≤ 0.5
16 | GUUCCGUUGGCCUAAUGGUAACGCGUCUCCCUGCUAAGGAGAACACUGCGGGUUCGAGUCCCGUACGGCACG | ≤ 0.5
17 | GUUCCGUUGGCCUAAUGGUAACCCGUCUCCCUCCUAAGGAGAAGACUGCAGGUUAGAGUCCCGUACGGAACG | ≤ 0.5
18 | GUUCCGUUGGCCUAAUGGUAACGCGUCUCCCUUCUAAGGAGAAGAGUGCGGGUACGAGUCCCGUACGGAACG | ≤ 0.5
19 | GUUCCGUUGGCCAAAUGGUAACGCGUCUCCCUCCUAAAGAGAAGACUGCGGGUUCGAGUCCCGUACGGAACG | 0.576
20 | GUUCCGUUGGCCUAAUGGUAACGCGUCUCGCUCCUAUGGAAAAGACUGCGGGUUCGACUCCCGUACGGAACG | 0.581
21 | GUUCCGUUGGCCUAAUGGUAACGCGUCUCCCUCCUAAGGAGAAGACUGUGGCUUCGCGUCCCGUCCGGAACG | 0.53
22 | GUUCCGUUGGCCUAAUGGUAACGCGUCUCUCUCCUAAGGAGAAGACUGCGGGUUCGAGUCCCGUAAGGAACG | ≤ 0.5
23 | GUUCCGUUGGCCUAAUGGUAACGCGUCUCCUUCCUAAGGAGAAGACUGCAGGUUCGAGUCCCGUACGGAACG | 0.677
24 | GUUCCGUUGGCCCAAUGGUCACGGGUCUCCCUCCUAAGCAGAAGACUGCGGGUUCGAGUCCCGUACGGAACG | ≤ 0.5
25 | GUUCCGUUGGCCUAAUGGUAACGCGUCUCCCUCCUAAGGAGAAGACUGCGGGUUCGAGUCCGGUAUGGAACG | ≤ 0.5

Row | Variant | yeast fitness
26 | GUUCCGUUGGCCUAAUGGUAACGCGUCUCCGUCCUAAGGAGAAGACUGGGGGUUGGAGUCCCGUACGGUACG | 0.527
27 | GUUCCGUUGGCCUAAUGGUAACGCGUCUCCCUCUUAAGGAGAAAACUGCGCGUUCGAGUCCCGUACGGAACG | ≤ 0.5
28 | GUUCCGUUGGCCAAAUGGUCGCGCGGCUCCCUCCUAAGGAGAAGACUGCGGGUUCGAGUCCCGUACGGAACG | ≤ 0.5
29 | GUUCCGUUGGCCUAAUGGUAACGCGUCUCCCUCCUAAGGAGAAGACUGCGGGUUCGAGUCCUGUACGGUACG | 0.651
30 | GUUCCGUUGGCCUAAUGGUAACGCGUCUCCCUCCUAAGGAGAAGAUUGCGGGUUCGAGUCCCGUACGGAACG | 0.815
31 | GUUCCGUUGGCCUAAUGGUAACGCGUCUCCCUCCUAAGGAGAAGAAUGCGGGUUCGAGUCCCGUACGGAACG | 0.928
32 | GUUCCGUUGGCCCAAAGGUAACGCGUCUCCCUCCUAAGGAGAAGACUGCGGGUUCGAGUCCCGUACGGAACG | 0.704
33 | GUUCCGUUGGCCUAAUGGUAACGCGUCUCUCUCCUAAGGAGAGGACUGCGGGUUCGAGUCCCGUACGGAACG | 0.515
34 | GUUCCGUUGGCCUAAUGGUAACGCGUCUCCCUCCUAAGGAGAAGACUGCGGGUUCGAGUCCGGUACGGAACG | 0.739
35 | GUUCCGUUGGCCCAAUGGUAAUGCGUCUCCCUCCUAAGGAGACGACUGCGGGUUCGAGUCCCGUACGCAACG | ≤ 0.5
36 | GUUCCGUUGGCCUAAUGGUAACGCGUCUCCCUCCUAAGGAGAAGAUUGGGGGUUCGAGUCCCGUACGGAACG | 0.622
37 | GUUCCGUUGGCCUAAUGCUAACGCGUCUCCCUCCUAAGGAGAAGACUGCCGGUUCGAGUCCCGUACGGAACG | ≤ 0.5
38 | GUUCCGUUGGCCUAAUGGUAACGCGUCUCCCUCAUAAGGAGAAGACUGCGGGUUCGACUCCCGUCCGGCACG | ≤ 0.5
39 | GUUCCGUUGGCCUAAUGGUAACGCGUCUCCCUCCUAAGGACAAGAUUGCGGGUUCGAGUCCCGUACGGAACG | 0.596
40 | GUUCCGUUGGCCUAAUGGUAACGCGUCUCCCUCAUAAGGAGAAAAUUGCGGGUUCGAGUCCCGUACGAAACG | ≤ 0.5
41 | GUUCCGUUGGCCUAAUAGUAACGCGUCUCCCUCCUAAGGAGAAGACUGCGGGUUCGAGUCCCGUACGGAACG | 0.673
42 | GUUCCGUUGGCCCAAUGGUAACGCGUCUCCCUCCUAAGGUGAAGACUGCGGGUUCGACUCCCGUACGGAACG | ≤ 0.5
43 | GUUCCGUUGGCCUAAUGGUAACGCGUCUCCCUCCUAAGCAGAAGACUGCGGGUUCGAGUCCCGUACGCAACG | ≤ 0.5
44 | GUUCCGUUGGCCUAAUGGUAACGCGUCUCACUCCUAAGGAGGAGACUGCGGGUUCGAGUCCCGUACGGAACG | 0.562
45 | GUUCCGUUGGCCUAAUGGUAACGCGUCUCUCUCUUAAGGAGGAGACUGCGGGUUCGCGUCCCGUACGGAACG | ≤ 0.5
46 | GUUCCGUUGGCCUAAUGCUAACGCGUCUCCCUCCUAAGGAGAAGACUGCGGGUCCGAGUCCCGUACGGAACG | ≤ 0.5
47 | GUUCCGUUGGCCUAAUGGUAACGCGUCUCCCUCUUAAGGAGAAAACUGCGGAUUUGAGUCCCGUACGGAACG | ≤ 0.5
48 | GUUCCGUUGGCCUAAUGGUAACGCGUCUCCUUCCUAAGGAGAAGACUGCGGGUUCGAGUCCGGUACGGAACG | 0.557
49 | GUUCCGUUGGCCGACUGGUAACGCGUCUCCCUCCUUAGGAGAAGACUGCGGGUUGGAGUCCCGUACGGAACG | ≤ 0.5
50 | GUUCCGUUGGCCUAAUGGUAACGCGUCUCCUUCCUAAGGAGAAGACUGCGGGUUCGUGUCCCGUACGGAACG | 0.603

Row | Variant | yeast fitness
51 | GUUCCGUUGGCCUAAUGGUAACGCGUCUCCCUCCUAAGGACAAGACUGCGGGUUCGAGUCCCGUAUGGAACG | 0.551
52 | GUUCCGUUGGCCUAAUGGUAACGCGUCUCCCUGCUAAGGAGAACACUGCGGGUACGAGUCCCGUACGGAACG | ≤ 0.5
53 | GUUCCGUUGGCCUAAUGGUAACGCGUCUCCCUCCUAAGGAAAAGACUGCGGGUUCGAGUGCCGUGCGGAACG | 0.519
54 | GUUCCGUUGGCCUAAUGGUAACGCGUCUCCCUCCUAAGGAGAAGACUGCGGGUUUGAGUCCCGUACGGAACG | 0.734
55 | GUUCCGUUGGCCAAAGGGUAACGGGUCUCCCUCCUAAGGAGAAGACUGCGGGUUCGAGUCCCGUACGGUACG | ≤ 0.5
56 | GUUCCGUUGGCCUAAUGGUAACGCGUCUCCCUCUUAAGGAGAAGACUGUGGGUUCGGGUCCCGUACGGAACG | ≤ 0.5
57 | GUUCCGUUGGCCUAAUGGUAACGCGUCUCUCUGCUAAGGAGAAGACGGCGGGUUCGAGUCCCGUACGGAACG | ≤ 0.5
58 | GUUCCGUUGGCCUAAUGGUAACGCCUCUCCCUCCUAAGGAGAAGACUGCGGGUUCGAGUCCCGUACGGUACG | ≤ 0.5
59 | GUUCCGUUGGCCUAAUGGUAACGCAUCUCCCUCCUAAGGAGAAGACUGUGGGUUCGAGUCCCGUACGGAACG | 0.67
60 | GUUCCGUUGGCCUAAUGGUAACGCGUCUCCCUCCUAAGGAGAAGACUGCUGGUUCGAGUCCCGUACGGAACG | 0.836
61 | GUUCCGUUGGCCUAAUGGUAACGCGUCUCCCUCCUAAGGAGAAGACUGCAGGUUCGAGUCCCGUACGGAACG | 0.736
62 | GUUCCGUUGGCCUAAUGGUAACGCGUCUCCCUCCUAAAGGGCAGACUGCGGGUUCGAGUCCCGUACGGAACG | ≤ 0.5
63 | GUUCCGUUGGCCUAAUGGUAACGCGUCUCCCUCCUAAGGAGAAGACUGCGGGUUGGAGUCCCGUAUGGAACG | ≤ 0.5
64 | GUUCCGUUGGCCUAAUGGUAACGCGUCUCCCUCCUAAGGAGAAGACUGCGGGUUCGAGUCCCGUACAGAACG | 0.771
65 | GUUCCGUUGGCCUAAUGGUAACGCGUCUCCCUCCUAAGGAGAAGACUGCGGGUUCGAGUCCCGUACCGAACG | 0.825
66 | GUUCCGUUGGCCUAAUGGUAACGCGUCUCCGUCCUAAGGAGAAGACUGCGAGUUGGGGUCCCGUACGCAACG | ≤ 0.5
67 | GUUCCGUUGGCCUAAUCGUAAAGCGUCUCCCUCCUAAGGAGCAGACUGCGGGUUCGAGUCCCGUACGGAACG | ≤ 0.5
68 | GUUCCGUUGGCCUAAUGGUAACGCGUCUCCCUACUAAGGAGGAGACUGCGGGUUCGAGUCCCGUACGGAACG | 0.733
69 | GUUCCGUUGGCCUAAUGGUAACGCGUCUCCCUCCUAAGGAGAAGACUGCGGGUUCGAGUCCCGUACGAAACG | 0.945
70 | GUUCCGUUGGCCUAAUGGUAACGCGUCUCCCUCCUAAGGAGAAGACUGCGGGUUCAAGUCCCGUACGGAACG | 0.838
71 | GUUCCGUUGGCCUAAUGGUAACGCGUCUCCCUCCUAAGGAGAAGACUGCGGGUUCCAGUCCCGUACGGAACG | 0.694
72 | GUUCCGUUGGCCUAAUGGUAACGCUUCUCCCUCCUAAGGAGAACACUGCGGGUUCGAGUCCCGUACGGAACG | ≤ 0.5
73 | GUUCCGUUGGCCUAAUGGUAACGCAUCUCCCUGCUAGGGCGAAGACUGGGGGUUCGAGUCCCGUACCGAACG | ≤ 0.5
74 | GUUCCGUUGGCCUAAUGGUAACGCGUCUCCCUCCUAAGGAGAAGACUGCGGGUUCGACUACCGUCCGGAACG | ≤ 0.5
75 | GUUCCGUUGGCCCAAAGGUAACGCGUCUGCCUCCUAAGGAGAACACUGGGGGUUCGCGUCCCGUACGGAACG | ≤ 0.5
